Consider 7 compounds from ChEMBL document CHEMBL4043077, “Revisiting Previously Investigated Plants: A Molecular Networking-Based Study of Geissospermum laeve” (J Nat Prod, 2017).

Molecules are shown by their SMILES. Activity calls are given as the source filed them. No cut-off for these calls is given here.

Assay [1] deals with Leishmania donovani. Description: Antiparasitic activity against Leishmania donovani LV9 […] amastigotes infected in mouse RAW264.7 cells incubated for 48 hrs by Sybr Green I dye based assay. It is filed as functional, cell-based. The note with it: LV9, RAW264.7, 48 h. The method, boiled down:
(§1)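 Mean ± standard error of three independent in vitro experiments. Reference drugs: miltefosine for L. donovani LV9, tested on axenic amastigotes and on amastigotes inside RAW 264.7 macrophages; paclitaxel for MRC-5, a human fetal lung fibroblast line.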

For assay [2], the system named is Leishmania donovani. Briefly: Antiparasitic activity against Leishmania donovani LV9 […] amastigotes infected in mouse RAW264.7 cells assessed induction of parasite cell morphological alteration at 6.25 uM incubated for 72 hrs by microscopy. Format: functional, cell-based. The method, boiled down:
(§2)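 RAW 264.7 macrophages infected with L. donovani LV9 amastigotes were incubated with compound for 72 h, then examined under the microscope for morphological alteration of the infected cells.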

A further assay deals with Plasmodium falciparum. Briefly: Antiparasitic activity against chloroquine-resistant Plasmodium falciparum FcB1/Columbia infected in human erythrocytes assessed as reduction in [3H]-hypoxanthine incorporation incubated for 24 hrs assay by liquid scintillation spectrometry. It is filed as functional, cell-based. The procedure, abridged:
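In vitro test of purified alkaloids against the FcB1 strain. Values are the mean ± standard error of three independent experiments.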

For the next assay, the system named is MRC5. Description: Cytotoxic activity against human MRC5 cells incubated for 72 hrs by resazurin dye based spectrophotometry. It is filed as cell-based. The note with it: MRC5, 72 h. The procedure, abridged:
as §1
Background: Alamar Blue is a resazurin reagent that responds to reducing activity.

Assay [3] deals with Leishmania donovani. Briefly: Antiparasitic activity against Leishmania donovani LV9 axenic amastigotes incubated for 72 hrs by resazurin dye based assay. It is filed as functional. The note with it: LV9, 72 h. The method, boiled down: as §1
In assay [4] the test system is Leishmania donovani. Description: Antiparasitic activity against Leishmania donovani LV9 […] amastigotes infected in mouse RAW264.7 cells assessed induction of parasite cell morphological alteration at 100 uM incubated for 72 hrs by microscopy. It is filed as functional, cell-based. The method, boiled down:
as §2

Assay [5] relates to Leishmania donovani. Description: Antiparasitic activity against Leishmania donovani LV9 […] amastigotes infected in mouse RAW264.7 cells assessed induction of parasite cell morphological alteration at 50 uM incubated for 72 hrs by microscopy. Format: functional, cell-based. The procedure, abridged: as §2
Assay [6] concerns Leishmania donovani. Description: Antiparasitic activity against Leishmania donovani LV9 […] amastigotes infected in mouse RAW264.7 cells assessed induction of parasite cell morphological alteration at 12.5 uM incubated for 72 hrs by microscopy. Format: functional, cell-based. The method, boiled down: as §2

Turning to `C/C=C1\C[C@H]2[C@@H]([C@@H]3OC[C@H]4[C@H]5C[C@@H]6N(CC[C@@]67c6ccccc6N3[C@@H]47)C[C@H]5CC)[C@@H]3Cc4c([nH]c5ccccc45)[C@H]2N3C1`, the IC50 with Leishmania donovani [1] came out at 4.5 µM; with Plasmodium falciparum it was 1.9 µM; with MRC5, 0.022 µM; with Leishmania donovani [3] it was 9.4 µM. Moreover, in the assay with Leishmania donovani [2], the result was Active.

Consider `CCC1=C(CC(=O)OC)[C@@](O)(c2nccc3c2[nH]c2ccccc23)OC1=O`, for which the IC50 in the assay with Leishmania donovani [1] was 25.7 µM; in the assay with Plasmodium falciparum, 74.2 µM; in the assay on MRC5, greater than 50 µM; in the assay with Leishmania donovani [3] it was greater than 100 µM. Also, the outcome in the assay on Leishmania donovani [4] was inactive.

In the assay with MRC5, `CC(=O)O[C@H]1C(=O)[C@@]2(C)[C@H]([C@H](OC(=O)c3ccccc3)[C@]3(O)C[C@H](OC(=O)[C@H](O)[C@@H](NC(=O)c4ccccc4)c4ccccc4)C(C)=C1C3(C)C)[C@]1(OC(C)=O)CO[C@@H]1C[C@@H]2O` [PACLITAXEL] returned an IC50 of 0.00052 µM.

As to `C/C=C1/C[n+]2ccc3c([nH]c4ccccc43)c2C[C@@H]1[C@@H](C(=O)OC)[C@@H]1OC[C@H]2[C@H]3C[C@@H]4N(CC[C@@]45c4ccccc4N1[C@@H]25)C[C@H]3CC`, in the assay with Leishmania donovani [5], the result was Active. The IC50 in the assay with Leishmania donovani [1] came to 57.8 µM; with Plasmodium falciparum, 2.9 µM; in the assay with MRC5, 3 µM; with Leishmania donovani [3] it was 51.8 µM.

For `CCC1=C(CC(=O)OC)[C@@](OC)(c2nccc3c2[nH]c2ccccc23)OC1=O`, the IC50 with Leishmania donovani [1] is 59.6 µM; with Plasmodium falciparum it was 56 µM; with MRC5, greater than 50 µM; in the assay on Leishmania donovani [3], greater than 100 µM. Besides, the result in the assay with Leishmania donovani [4] was inactive.

Take `CCCCCCCCCCCCCCCCOP(=O)([O-])OCC[N+](C)(C)C` [MILTEFOSINE]: the IC50 is 5.2 µM with Leishmania donovani [1] and 1.4 µM in the assay on Leishmania donovani [3]. In addition, the outcome with Leishmania donovani [6] was Active.

As to `CC[C@@]12CCCN3C(=O)C=C(c4ccccc4NC(=O)CC1)[C@]32O`, the IC50 in the assay with Leishmania donovani [1] was 25 µM; in the assay with Plasmodium falciparum it was greater than 100 µM; in the assay on MRC5 it was greater than 50 µM; in the assay on Leishmania donovani [3], greater than 100 µM. In the assay on Leishmania donovani [4], the result was inactive.

Broadly, the IC50 is the concentration that inhibits the measured activity by half.
